Published values collected from several papers.
CDK8 with cyclin C: Cyclin-dependent kinase 8, with cyclin C (CDK8, Homo sapiens, UniProt P49336)
CDK8: Cyclin-dependent kinase 8 (CDK8, Homo sapiens, UniProt P49336)

CCOc1cc(-c2nncn2C)ccc1Nc1ncc2cc(C)nc(NCC(C)(C)C)c2n1
inhibition (CDK8 with cyclin C; cell-free assay; TR-FRET; 1 µM): ≤ 15%

NS(=O)(=O)c1cc(NC(=O)Cc2ccccc2)ccc1Oc1cccc(Cl)c1
remaining binding (CDK8; cell-free assay; competition with immobilised ligand; 1 µM): 68%

O=C(Nc1cnn(-c2csc(C(=O)NC3COC3)c2)c1)Nc1c(F)cccc1Cl
remaining activity (CDK8 with cyclin C; enzyme activity; inhibitor; 5 µM): 99%

CCC(=O)N[C@H]1CC[C@@H](C(=O)N(C)c2ccc(-c3nc4ccccc4o3)cc2)C1
remaining binding (CDK8; cell-free assay; competition with immobilised ligand; 1 µM): 100%

Cn1c2c(Cl)c(Cl)ccc2c2cn[nH]c(=O)c21
ΔTm (CDK8; thermal stability; DSF; 10 µM): 1 °C

CS(=O)(=O)N1CCCC(NC(=O)[C@H](CCC2CCCCC2)NC(=O)c2ccc(CNC(=O)c3cnc4ccccn34)cc2)C1 (some centres unmarked)
remaining binding (CDK8; cell-free assay; competition with immobilised ligand; 0.1 µM): 42%

CN1CCC2(CC1)NC(=O)c1c(c3ccc(Cl)c(Cl)c3n1C)C2C#N (racemic)
ΔTm (CDK8; thermal stability; DSF; 10 µM): 1.8 °C

CN1CCN(C(=O)c2ccc3cc(CCNc4ccnc5ccc(C#N)cc45)ccc3c2)CC1
kon (CDK8 with cyclin C; binding; TR-FRET): 878000 M⁻¹ s⁻¹

CC(C)(C)c1nc(-c2cccc(NS(=O)(=O)c3c(F)cccc3F)c2F)c(-c2ccnc(N)n2)s1
remaining activity (CDK8 with cyclin C; enzyme activity; inhibitor; radiometric; 1 µM): 109%

Cn1c2c(c3ccc(Cl)c(Cl)c31)C(C#N)C1(CCCCC1)NC2=O (racemic)
ΔTm (CDK8; thermal stability; DSF; 10 µM): 0.4 °C

Cc1sc(C(=O)NC2COC2)cc1-n1cc(NC(=O)Nc2c(F)cccc2Cl)cn1
remaining activity (CDK8 with cyclin C; enzyme activity; inhibitor; 10 µM): 92.7%

Cn1c2c(c3ccc(Cl)c(Cl)c31)C(C#N)C1(CCNCC1)NC2=O (racemic)
ΔTm (CDK8; thermal stability; DSF; 10 µM): 2.2 °C

CC(C)CC(=O)N1CCc2nc(-c3ccc(Br)cc3)nc(N(C)Cc3ccccc3)c2C1
remaining binding (CDK8; cell-free assay; competition with immobilised ligand; 0.1 µM): 82%

Cc1ccc(C(=O)Nc2ccc(CN3CCN(C)CC3)c(C(F)(F)F)c2)cc1C#Cc1cnc2cccnn12
remaining activity (CDK8; enzyme activity; inhibitor; 23.5 nM): 9.5%
